In brackets after ≈: the same amount, converted by molar mass. Activity calls are given as the source filed them. No cut-off for these calls is given here.

For one assay, the system named is B16. Nature of the assay: Cytotoxicity against mouse B16 cells. Format: functional, cell-based.
Assay [1] is described as follows: Cytotoxicity against human Hep3B cells by MTT assay. Format: functional, cell-based, Hep 3B2. The gist of the method: (§1)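 Freshly trypsinized cells were seeded at 5000-10 000 per well, and compounds were added from DMSO stocks and left for 3 days. Attached cells were then given MTT ([…], 1 h) and dissolved in DMSO, with absorbance read at 550 nm.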
On the technique in general: Formazan colour is commonly taken as a measure of viable cells.

The subject of a further assay is A549. Nature of the assay: Cytotoxicity against human A549 cells by MTT assay. The class given is functional, cell-based. The gist of the method: as §1
In the next assay the test system is MDA-MB-231. As to the kind of experiment: Cytotoxicity against human MDA-MB-231 cells by MTT assay. The class given is functional, cell-based. The gist of the method: as §1
Another assay deals with HepG2. As to the kind of experiment: Cytotoxicity against human HepG2 cells by MTT assay. The class given is functional, cell-based. The gist of the method: as §1
Assay [2] concerns HL-60. Nature of the assay: Cytotoxicity against human HL60 cells by MTT assay. The class given is functional, cell-based. The gist of the method:
as §1

The test system of the next assay is MCF7. As to the kind of experiment: Cytotoxicity against human MCF7 cells by MTT assay. Format: functional, cell-based. The gist of the method: as §1
The subject of a further assay is Ca9-22. Nature of the assay: Cytotoxicity against human sCa9-22 cells by MTT assay. Format: functional, cell-based. The gist of the method:
as §1

For assay [3], the system named is HL-60. As to the kind of experiment: Cell cycle arrest in human HL60 cells assessed as accumulation at subG1 cells at 1.250 ug/ml after 24 hrs. Format: functional. The gist of the method: (§2)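 Treated and control HL60 cells harvested, washed in cold PBS, fixed in 70% ethanol and held at 4 °C. […] DNA content read by flow cytometry. Fractions in sub-G1, G0/G1, S and G2/M assigned by cell-cycle modelling software.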

Assay [4] deals with HL-60. Nature of the assay: Cell cycle arrest in human HL60 cells assessed as accumulation at subG1 cells at 5 ug/ml after 24 hrs. Format: functional. The gist of the method: as §2
Assay [5] has as its system HL-60. Nature of the assay: Cell cycle arrest in human HL60 cells assessed as accumulation at G0/G1 cells at 5 ug/ml after 24 hrs. Format: functional. The gist of the method: as §2
The subject of assay [6] is HL-60. As to the kind of experiment: Cell cycle arrest in human HL60 cells assessed as accumulation at G0/G1 cells at 0.625 ug/ml after 24 hrs by flow cytometry. The class given is functional. The gist of the method:
as §2
A general note: A flow cytometer gives signals particle by particle.

Assay [7] concerns HL-60. As to the kind of experiment: Induction of apoptosis in human HL60 cells assessed as effect on Bcl2 protein level by Western blotting. The class given is functional, cell-based. The gist of the method:
(§3)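 Lysate cleared at 20000g, 30 min, 4 °C and protein measured by BCA. 50 µg resolved on 12% SDS-PAGE, blotted to PVDF and probed for PARP, Bax and Bcl-2, with β-tubulin as loading control.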
(In western blotting, separated proteins are transferred to a membrane and probed.)

The test system of assay [8] is HL-60. As to the kind of experiment: Cell cycle arrest in human HL60 cells assessed as accumulation at subG1 cells at 2.5 ug/ml after 24 hrs. The class given is functional. The gist of the method: as §2
For assay [9], the system named is HL-60. Nature of the assay: Cell cycle arrest in human HL60 cells assessed as accumulation at subG1 cells at 0.625 ug/ml after 24 hrs by flow cytometry. The class given is functional. The gist of the method: as §2
The subject of assay [10] is HL-60. Nature of the assay: Cell cycle arrest in human HL60 cells assessed as accumulation at S cells at 2.5 ug/ml after 24 hrs. Format: functional. The gist of the method:
as §2

Assay [11] has as its system HL-60. Nature of the assay: Cell cycle arrest in human HL60 cells assessed as accumulation at G0/G1 cells at 1.250 ug/ml after 24 hrs. Format: functional. The gist of the method: as §2
The subject of assay [12] is HL-60. As to the kind of experiment: Induction of apoptosis in human HL60 cells assessed as PARP cleavage by Western blotting. The class given is functional, cell-based. The gist of the method: as §3
Assay [13] relates to HL-60. Nature of the assay: Cell cycle arrest in human HL60 cells assessed as accumulation at G2 cells at 2.5 ug/ml after 24 hrs. Format: functional. The gist of the method: as §2
For assay [14], the system named is HL-60. As to the kind of experiment: Cell cycle arrest in human HL60 cells assessed as accumulation at G2 cells at 0.625 ug/ml after 24 hrs by flow cytometry. The class given is functional. The gist of the method:
as §2

The test system of assay [15] is HL-60. Nature of the assay: Cell cycle arrest in human HL60 cells assessed as accumulation at S cells at 1.250 ug/ml after 24 hrs. Format: functional. The gist of the method:
as §2

Assay [16] relates to HL-60. As to the kind of experiment: Cell cycle arrest in human HL60 cells assessed as accumulation at G2 cells at 5 ug/ml after 24 hrs. The class given is functional. The gist of the method: as §2
Assay [17] has as its system HL-60. Nature of the assay: Cell cycle arrest in human HL60 cells assessed as accumulation at G2 cells at 1.250 ug/ml after 24 hrs. The class given is functional. The gist of the method: as §2
Assay [18] deals with HL-60. Nature of the assay: Cell cycle arrest in human HL60 cells assessed as accumulation at S cells at 5 ug/ml after 24 hrs. The class given is functional. The gist of the method: as §2
Assay [19] deals with HL-60. Nature of the assay: Cell cycle arrest in human HL60 cells assessed as accumulation at G0/G1 cells at 2.5 ug/ml after 24 hrs. Format: functional. The gist of the method: as §2
Assay [20] relates to HL-60. As to the kind of experiment: Cell cycle arrest in human HL60 cells assessed as accumulation at S cells at 0.625 ug/ml after 24 hrs by flow cytometry. Format: functional. The gist of the method:
as §2

In assay [21] the test system is HL-60. As to the kind of experiment: Induction of apoptosis in human HL60 cells assessed as increase in Bax protein level by Western blotting. Format: functional, cell-based. The gist of the method:
as §3

In the case of `C=C(CO)[C@@H]1CC[C@]2(C)CC[C@]3(C)[C@H](CC[C@@H]4[C@@]5(C)CCC(=O)C(C)(C)[C@@H]5CC[C@]43C)[C@@H]12`, in the assay on B16, the IC50 – broadly, the point on the concentration scale where inhibition reaches its midpoint – stood at 9.2 µg/mL (≈ 20.9 µM).

In the case of `C=C(C)[C@@H]1CC[C@]2(C(=O)O)CC[C@]3(C)[C@H](CC[C@@H]4[C@@]5(C)CC[C@@H](O)C(C)(C)[C@@H]5CC[C@]43C)[C@@H]12` [EPIBETULINIC ACID], the concentration for half-maximal inhibition (IC50) in assay [1] turned out to be 8.1 µg/mL (≈ 17.7 µM); in the assay on A549, 9.7 µg/mL (≈ 21.2 µM); with MDA-MB-231 it was 9.2 µg/mL (≈ 20.1 µM); in the assay with HepG2, 9.3 µg/mL (≈ 20.4 µM); in the assay with HL-60 [2], 2.3 µg/mL (≈ 5.04 µM); in the assay with MCF7 it was 9.7 µg/mL (≈ 21.2 µM).

In the case of `C=C(C)[C@@H]1CC[C@]2(CO)CC[C@]3(C)[C@H](CC[C@@H]4[C@@]5(C)CC[C@@H](O)C(C)(C)[C@@H]5CC[C@]43C)[C@@H]12` [3-EPI-BETULIN], the half-inhibitory concentration (IC50) in assay [1] was 9.3 µg/mL (≈ 21 µM); in the assay with A549, 15.7 µg/mL (≈ 35.5 µM); in the assay with MDA-MB-231, more than 20 µg/mL; in the assay with HepG2, 6.7 µg/mL (≈ 15.1 µM); in the assay with Ca9-22, more than 20 µg/mL; with HL-60 [2] it was 1.7 µg/mL (≈ 3.84 µM). Moreover, inhibition in the assay with MCF7 was half-maximal at 16 µg/mL (≈ 36.1 µM) (IC50).

Consider `COc1cccc2c1C(=O)c1c(O)c3c(c(O)c1C2=O)C[C@@](O)(C(=O)CO)C[C@@H]3O[C@H]1C[C@H](N)[C@H](O)[C@H](C)O1` [DOXORUBICIN], for which the IC50 in assay [1] stood at 0.27 µg/mL (≈ 0.497 µM); in the assay with MDA-MB-231 it was 0.15 µg/mL (≈ 0.276 µM); with HepG2 it was 0.17 µg/mL (≈ 0.313 µM); in the assay on Ca9-22 it was 0.09 µg/mL (≈ 0.166 µM); in the assay with HL-60 [2], 0.003 µg/mL (≈ 0.00552 µM); with MCF7, 0.32 µg/mL (≈ 0.589 µM).

On to `C=C(C)[C@@H]1CC[C@]2(C(=O)O)CC[C@]3(C)[C@H](CC[C@@H]4[C@@]5(C)CC[C@H](O)C(C)(C)[C@@H]5CC[C@]43C)[C@@H]12` [BETULINIC ACID], for which the IC50 in assay [1] was 1.7 µg/mL (≈ 3.72 µM); with A549 it was 2.8 µg/mL (≈ 6.13 µM); in the assay on MDA-MB-231 it was 3.5 µg/mL (≈ 7.66 µM); in the assay with HepG2, 3.1 µg/mL (≈ 6.79 µM); with Ca9-22, more than 20 µg/mL; in the assay with B16, 5 µg/mL (≈ 10.9 µM). Moreover, the 50% inhibitory concentration (IC50) amounted to 2 µg/mL (≈ 4.38 µM) in the assay on HL-60 [2] and 4 µg/mL (≈ 8.76 µM) with MCF7.

For the compound `C=C(C=O)[C@@H]1CC[C@]2(CO)CC[C@]3(C)[C@H](CC[C@@H]4[C@@]5(C)CCC(=O)C(C)(C)[C@@H]5CC[C@]43C)[C@@H]12`, the Activity came out at 2.8% with HL-60 [3]; 57.8% in the assay on HL-60 [4]; 14.6% in the assay with HL-60 [5]; 54.2% in the assay with HL-60 [6]; 10.2% with HL-60 [8]; 1.6% in the assay on HL-60 [9]. Also, the Activity is given as 22.3% in the assay on HL-60 [10]; 55.5% in the assay with HL-60 [11]; 11.5% with HL-60 [13]; 13.9% in the assay on HL-60 [14]; 30.5% in the assay with HL-60 [15]; 7.8% in the assay with HL-60 [16]. Moreover, the Activity stood at 11.2% in the assay with HL-60 [17], 19.8% in the assay with HL-60 [18], 56% with HL-60 [19] and 30.3% with HL-60 [20]. The IC50 in assay [1] amounted to 4.7 µg/mL (≈ 10.3 µM); in the assay on A549, 16.4 µg/mL (≈ 36.1 µM); with MDA-MB-231 it was 7.9 µg/mL (≈ 17.4 µM); in the assay with HepG2 it was 12.6 µg/mL (≈ 27.7 µM); in the assay with Ca9-22 it was 1.4 µg/mL (≈ 3.08 µM); in the assay with HL-60 [2] it was 1.6 µg/mL (≈ 3.52 µM). The same compound yielded an IC50 with MCF7 of 2.9 µg/mL (≈ 6.38 µM). The outcome in the assay on HL-60 [7] was inactive. For the same compound, the result in the assay on HL-60 [12] and in the assay with HL-60 [21] was Active.

These data come from ChEMBL document CHEMBL1155796, “Lupane-type triterpenoids from Microtropis fokienensis and Perrottetia arisanensis and the apoptotic effect of 28-hydroxy-3-oxo-lup-20(29)-en-30-al” (J Nat Prod, 2008).
